In ChEMBL document CHEMBL3580617, “Discovery of Benzimidazole CYP11B2 Inhibitors with in Vivo Activity in Rhesus Monkeys” (ACS Med Chem Lett, 2015):
Values belong to the molecule of their own block, whether it stands above or below them. Activity calls are given as the source filed them. No cut-off for these calls is given here.

What was measured:
[1] = target: T1, Steroid 17-alpha-hydroxylase/17,20 lyase (Homo sapiens, UniProt P05093); assay: Inhibition of human CYP17 expressed in COS7 cells incubated for 1 hr before 17-hydroxypregnenolone substrate addition by EIA method; format: cell-based, COS-7
T1 sequence (P05093 whole entry): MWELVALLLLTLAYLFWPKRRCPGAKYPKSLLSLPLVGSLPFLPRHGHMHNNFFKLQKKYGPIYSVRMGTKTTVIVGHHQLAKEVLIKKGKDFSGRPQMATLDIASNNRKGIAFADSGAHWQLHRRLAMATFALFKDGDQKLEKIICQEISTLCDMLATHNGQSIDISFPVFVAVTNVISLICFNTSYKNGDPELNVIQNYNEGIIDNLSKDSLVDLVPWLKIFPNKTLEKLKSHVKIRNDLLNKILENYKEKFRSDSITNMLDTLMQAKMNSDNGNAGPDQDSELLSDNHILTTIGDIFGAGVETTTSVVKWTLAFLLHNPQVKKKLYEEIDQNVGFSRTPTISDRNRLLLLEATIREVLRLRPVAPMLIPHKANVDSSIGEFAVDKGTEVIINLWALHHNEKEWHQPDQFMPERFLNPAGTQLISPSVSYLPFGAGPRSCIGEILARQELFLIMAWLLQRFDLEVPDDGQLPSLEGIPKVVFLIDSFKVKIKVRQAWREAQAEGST

[2] = target: T2, Cytochrome P450 11B2, mitochondrial (Homo sapiens, UniProt P19099); assay: Inhibition of human CYP11B2 expressed in V79 cells incubated for 1 hr before 11-deoxycorticosterone substrate addition by HTRF-based assay; format: cell-based
T2 sequence (P19099 whole entry): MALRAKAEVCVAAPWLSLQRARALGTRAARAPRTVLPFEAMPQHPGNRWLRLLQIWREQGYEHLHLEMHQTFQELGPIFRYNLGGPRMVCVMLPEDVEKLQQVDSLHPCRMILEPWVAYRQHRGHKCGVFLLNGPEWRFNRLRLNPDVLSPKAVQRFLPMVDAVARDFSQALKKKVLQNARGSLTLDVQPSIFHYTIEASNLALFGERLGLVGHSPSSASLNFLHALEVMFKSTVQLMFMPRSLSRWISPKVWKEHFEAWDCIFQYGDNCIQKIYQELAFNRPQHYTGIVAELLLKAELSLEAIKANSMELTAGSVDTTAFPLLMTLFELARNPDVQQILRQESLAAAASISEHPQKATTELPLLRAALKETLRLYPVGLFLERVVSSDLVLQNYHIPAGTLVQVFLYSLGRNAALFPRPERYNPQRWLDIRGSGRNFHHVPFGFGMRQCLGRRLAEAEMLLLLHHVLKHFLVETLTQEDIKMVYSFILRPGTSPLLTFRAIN
Outline: (§1)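 Human CYP11B2 and CYP11B1 inhibition was tested in cell-based assays. Selectivity was taken as the hCYP11B1 IC50 divided by the hCYP11B2 IC50.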

[3] = target: T3, Cytochrome P450 11B1, mitochondrial (Homo sapiens, UniProt P15538); assay: Inhibition of human CYP11B1 expressed in V79 cells incubated for 1 hr before 11-deoxycortisol substrate addition by HTRF-based assay; format: cell-based; outline: as §1
T3 sequence (P15538 whole entry): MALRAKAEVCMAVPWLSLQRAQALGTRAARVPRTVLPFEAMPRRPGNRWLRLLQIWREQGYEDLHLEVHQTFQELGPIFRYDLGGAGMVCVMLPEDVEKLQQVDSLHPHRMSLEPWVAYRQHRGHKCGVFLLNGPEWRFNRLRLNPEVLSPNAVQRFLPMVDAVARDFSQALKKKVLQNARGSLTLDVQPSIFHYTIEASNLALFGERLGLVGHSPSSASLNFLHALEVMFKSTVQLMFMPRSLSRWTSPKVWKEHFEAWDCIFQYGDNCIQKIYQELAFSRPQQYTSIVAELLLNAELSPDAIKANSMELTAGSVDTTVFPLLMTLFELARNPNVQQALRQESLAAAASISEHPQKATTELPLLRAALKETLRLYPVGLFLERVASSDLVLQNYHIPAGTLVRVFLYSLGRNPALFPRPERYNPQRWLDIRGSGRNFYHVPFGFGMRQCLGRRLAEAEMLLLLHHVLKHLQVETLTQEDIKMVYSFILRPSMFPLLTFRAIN

[4] = species on record: Homo sapiens; assay: Selectivity index, ratio of IC50 for human CYP11B1 to IC50 for human CYP11B2; outline: as §1
[5] = target: T4, Steroid 21-hydroxylase (Homo sapiens, UniProt P08686); assay: Inhibition of human CYP21 expressed in COS7 cells incubated for 1 hr before […] substrate addition by HTRF-based assay; format: cell-based, COS-7
T4 sequence (P08686 whole entry): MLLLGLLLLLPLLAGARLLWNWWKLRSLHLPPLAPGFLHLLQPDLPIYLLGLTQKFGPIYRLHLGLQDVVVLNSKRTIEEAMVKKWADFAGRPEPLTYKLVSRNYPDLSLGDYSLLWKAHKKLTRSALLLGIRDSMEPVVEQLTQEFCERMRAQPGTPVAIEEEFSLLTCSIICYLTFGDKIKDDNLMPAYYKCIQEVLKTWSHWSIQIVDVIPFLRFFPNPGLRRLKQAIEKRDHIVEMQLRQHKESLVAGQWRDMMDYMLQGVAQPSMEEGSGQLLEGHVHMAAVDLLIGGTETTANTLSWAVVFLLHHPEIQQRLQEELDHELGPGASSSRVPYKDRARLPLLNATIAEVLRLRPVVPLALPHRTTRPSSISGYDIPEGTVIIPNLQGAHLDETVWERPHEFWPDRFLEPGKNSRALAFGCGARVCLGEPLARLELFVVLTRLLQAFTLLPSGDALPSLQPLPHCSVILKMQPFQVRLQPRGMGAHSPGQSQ

[6] = target: Cytochrome P450 3A4 (Homo sapiens, UniProt P08684); assay: Inhibition of CYP3A4 (unknown origin); format: ADME
[7] = species on record: Homo sapiens; assay: Selectivity index, ratio of IC50 for CYP3A4 (unknown origin) to IC50 for human CYP11B2
[8] = species on record: Homo sapiens; assay: Selectivity index, ratio of IC50 for CYP2C9 (unknown origin) to IC50 for human CYP11B2
[9] = species on record: Homo sapiens; assay: Selectivity index, ratio of IC50 for CYP2D6 (unknown origin) to IC50 for human CYP11B2
[10] = Intrinsic clearance in rhesus monkey liver microsomes at […] incubated for 10 mins before NADPH addition by LC/MS method; format: ADME, Macaca mulatta; settings: read-out: CLH
[11] = Oral bioavailability in rhesus monkey at 1 mg/kg by LC-MS/MS method; format: ADME, organism-based, Macaca mulatta; settings: in vivo
[12] = tested on: Rhesus monkey; assay: Dose normalized AUC in rhesus monkey at 1 mg/kg, po or 0.5 mg/kg, iv by LC-MS/MS method; format: ADME, organism-based, Macaca mulatta; settings: in vivo
[13] = Plasma clearance in rhesus monkey at 1 mg/kg, po or 0.5 mg/kg, iv by LC-MS/MS method; format: ADME, organism-based, Macaca mulatta
[14] = tested on: V79; assay: Inhibition of rhesus monkey CYP11B2 expressed in V79 cells incubated for 1 hr before 11-deoxycorticosterone substrate addition by HTRF-based assay; format: cell-based; settings: Macaca mulatta
[15] = target: T5, Cytochrome P450 11B2, mitochondrial (Rattus norvegicus, UniProt P30099); assay: Inhibition of rat CYP11B2 expressed in V79 cells incubated for 1 hr before 11-deoxycorticosterone substrate addition by HTRF-based assay; format: cell-based; settings: v79, 1 h
T5 sequence (P30099 whole entry): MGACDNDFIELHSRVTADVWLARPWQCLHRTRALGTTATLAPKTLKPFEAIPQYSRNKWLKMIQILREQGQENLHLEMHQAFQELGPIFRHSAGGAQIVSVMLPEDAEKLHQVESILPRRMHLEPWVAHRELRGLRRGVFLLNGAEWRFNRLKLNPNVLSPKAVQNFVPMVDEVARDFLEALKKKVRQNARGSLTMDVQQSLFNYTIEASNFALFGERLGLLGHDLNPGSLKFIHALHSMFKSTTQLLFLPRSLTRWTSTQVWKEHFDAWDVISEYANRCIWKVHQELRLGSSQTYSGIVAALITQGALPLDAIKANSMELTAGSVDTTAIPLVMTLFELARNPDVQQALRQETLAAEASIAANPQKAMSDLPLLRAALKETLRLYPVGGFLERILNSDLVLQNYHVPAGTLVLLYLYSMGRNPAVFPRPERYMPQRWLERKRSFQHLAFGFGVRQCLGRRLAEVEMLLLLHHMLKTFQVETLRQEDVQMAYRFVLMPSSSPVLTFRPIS

[16] = target: T6, Aromatase (Homo sapiens, UniProt P11511); assay: Inhibition of CYP19 (unknown origin) using MFC substrate incubated for 30 mins
T6 sequence (P11511 whole entry): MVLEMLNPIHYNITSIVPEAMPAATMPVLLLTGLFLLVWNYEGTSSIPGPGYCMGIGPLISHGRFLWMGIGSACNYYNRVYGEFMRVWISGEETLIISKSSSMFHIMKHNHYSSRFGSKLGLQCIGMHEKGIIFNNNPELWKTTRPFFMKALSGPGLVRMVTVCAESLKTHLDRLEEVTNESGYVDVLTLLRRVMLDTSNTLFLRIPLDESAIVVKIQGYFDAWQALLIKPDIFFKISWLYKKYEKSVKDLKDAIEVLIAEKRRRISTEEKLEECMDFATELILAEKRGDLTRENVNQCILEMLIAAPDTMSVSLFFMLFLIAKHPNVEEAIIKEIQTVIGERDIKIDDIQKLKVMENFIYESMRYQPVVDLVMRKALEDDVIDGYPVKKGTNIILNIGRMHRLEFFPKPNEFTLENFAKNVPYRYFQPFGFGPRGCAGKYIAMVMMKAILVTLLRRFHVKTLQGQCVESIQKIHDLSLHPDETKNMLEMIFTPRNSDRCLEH

[17] = Fraction unbound in rat plasma at […] incubated for 4 hrs by equilibrium dialysis and LC/MS method; format: ADME, cell-free
[18] = Intrinsic clearance in rat liver microsomes at […] incubated for 10 mins before NADPH addition by LC/MS method; format: ADME; settings: read-out: CLH
[19] = Oral bioavailability in Sprague-Dawley rat at 2 mg/kg by LC-MS/MS method; format: ADME, organism-based; settings: in vivo
Outline: (§2)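 In the rat pharmacokinetic study, AUC was normalized for dose (μM·h·kg/mg), plasma clearance was expressed in mL/min/kg, and oral bioavailability was calculated.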

[20] = tested on: Rattus norvegicus; assay: Dose normalized AUC in Sprague-Dawley rat at 2 mg/kg, po or 1 mg/kg, iv by LC-MS/MS method; format: ADME, organism-based; settings: in vivo; outline: as §2
[21] = Plasma clearance in Sprague-Dawley rat at 2 mg/kg, po or 1 mg/kg, iv by LC-MS/MS method; format: ADME, organism-based; outline: as §2
[22] = target: Cytochrome P450 2C9 (Homo sapiens, UniProt P11712); assay: Inhibition of CYP2C9 (unknown origin); format: ADME
[23] = target: Cytochrome P450 2D6 (Homo sapiens, UniProt P10635); assay: Inhibition of CYP2D6 (unknown origin); format: ADME
[24] = species on record: Homo sapiens; assay: Selectivity index, ratio of IC50 for CYP19 (unknown origin) to IC50 for human CYP11B2
[25] = tested on: Rhesus monkey; settings: Macaca mulatta; 1 mg/kg

Chain of Cytochrome P450 3A4 (P08684 whole entry): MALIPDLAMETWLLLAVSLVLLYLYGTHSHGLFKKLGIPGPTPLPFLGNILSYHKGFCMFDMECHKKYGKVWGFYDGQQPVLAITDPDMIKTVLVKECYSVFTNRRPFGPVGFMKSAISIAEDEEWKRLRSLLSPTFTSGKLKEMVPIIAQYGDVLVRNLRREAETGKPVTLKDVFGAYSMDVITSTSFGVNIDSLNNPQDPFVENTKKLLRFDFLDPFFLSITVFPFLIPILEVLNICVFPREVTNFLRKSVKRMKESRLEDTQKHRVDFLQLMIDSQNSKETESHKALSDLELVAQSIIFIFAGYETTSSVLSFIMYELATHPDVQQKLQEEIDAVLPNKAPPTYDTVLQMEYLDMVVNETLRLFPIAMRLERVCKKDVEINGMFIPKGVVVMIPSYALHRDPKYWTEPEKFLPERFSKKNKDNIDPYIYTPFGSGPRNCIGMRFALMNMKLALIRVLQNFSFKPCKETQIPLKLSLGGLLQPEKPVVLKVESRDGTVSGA
Chain of Cytochrome P450 2D6 (P10635 whole entry): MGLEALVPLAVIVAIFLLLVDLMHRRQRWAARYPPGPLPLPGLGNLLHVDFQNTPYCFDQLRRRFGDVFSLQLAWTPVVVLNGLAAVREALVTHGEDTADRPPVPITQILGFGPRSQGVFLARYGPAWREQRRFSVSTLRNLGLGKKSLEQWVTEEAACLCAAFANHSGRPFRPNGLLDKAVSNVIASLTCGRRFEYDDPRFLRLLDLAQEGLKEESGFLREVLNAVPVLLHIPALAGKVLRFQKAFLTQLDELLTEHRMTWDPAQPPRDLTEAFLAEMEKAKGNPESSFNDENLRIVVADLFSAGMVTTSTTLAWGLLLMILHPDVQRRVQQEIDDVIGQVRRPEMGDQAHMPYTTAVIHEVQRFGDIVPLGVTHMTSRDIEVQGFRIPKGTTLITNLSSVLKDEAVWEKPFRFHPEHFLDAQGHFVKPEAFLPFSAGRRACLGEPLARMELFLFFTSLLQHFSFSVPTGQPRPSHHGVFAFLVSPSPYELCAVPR
Chain of Cytochrome P450 2C9 (P11712 whole entry): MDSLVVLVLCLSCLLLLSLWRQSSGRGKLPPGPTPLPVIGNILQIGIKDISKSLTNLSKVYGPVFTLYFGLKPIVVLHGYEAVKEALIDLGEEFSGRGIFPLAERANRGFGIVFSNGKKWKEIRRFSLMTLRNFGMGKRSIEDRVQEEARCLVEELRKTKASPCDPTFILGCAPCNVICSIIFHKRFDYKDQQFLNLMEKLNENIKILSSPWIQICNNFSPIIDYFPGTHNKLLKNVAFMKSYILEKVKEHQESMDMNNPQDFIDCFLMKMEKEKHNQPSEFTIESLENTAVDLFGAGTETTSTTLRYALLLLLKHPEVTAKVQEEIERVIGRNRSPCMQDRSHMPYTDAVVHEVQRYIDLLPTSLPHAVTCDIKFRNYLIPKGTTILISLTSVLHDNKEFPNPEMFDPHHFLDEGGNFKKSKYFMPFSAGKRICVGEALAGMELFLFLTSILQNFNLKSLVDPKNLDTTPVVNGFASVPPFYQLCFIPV

- IC50 [1]: > 10 µM
- IC50 [2]: 0.0005 µM
- IC50 [3]: 0.258 µM
- Ratio IC50 [4]: 553
- IC50 [5]: > 10 µM
- IC50 [6]: 8.24 µM
- CLint scaled [10]: < 20 mL/min/kg
- bioavailability [11]: 88%
- AUC/dose [12]: 2.49 µM·kg·h/mg
- clearance [13]: 19 mL/min/kg
- inhibition (INH) [15]: Not Active
SMILES: Cc1c(F)cncc1-c1nc2cc(F)c(F)cc2n1C1CC1
- Ratio IC50 [7]: > 1000
- Ratio IC50 [8]: > 1000
- Ratio IC50 [9]: > 1000
- inhibition [14]: Active

- IC50 [1]: > 10 µM
- IC50 [16]: 1.27 µM
- Ratio IC50 [4]: 140
- fraction unbound at 4 h [17]: 0.14
- CLint scaled [18]: < 20 mL/min/kg
- bioavailability [19]: 94%
- AUC/dose [20]: 6.55 µM·kg·h/mg
- clearance [21]: 7 mL/min/kg
- IC50 [5]: > 10 µM
- IC50 [6]: > 50 µM
- inhibition (INH) [22]: Not Active
- inhibition (INH) [23]: Not Active
- Ratio IC50 [24]: 500
- inhibition (INH) [15]: Not Active
SMILES: CC(C)(O)c1cncc(-c2nc3cc(F)c(F)cc3n2C2CC2)c1
- inhibition [14]: Active

SMILES: N#Cc1ccc(C2CCCc3cncn32)cc1 (stereo unspecified)
- inhibition [25]: Active
